According to ChEMBL document CHEMBL3286180, “Efficacious inhaled PDE4 inhibitors with low emetic potential and long duration of action for the treatment of COPD” (J Med Chem, 2014):
In brackets after ≈: the same amount, converted by molar mass. Blank lines part the entries; values can stand above or below the compound they belong to. Activity calls are given as the source filed them. The calls are words filed in the database; no cut-off is given here.

Experiments:
[1] = (§1) Half life in rat at 1 mg/kg, iv; format: ADME, organism-based; parameters: dose 1 mg/kg, route intravenous; conditions: in vivo
Outline: (§2)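 Rat pharmacokinetics were run at 1 mg/kg, given iv or by intratracheal instillation, with 2−3 animals per study.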

[2] = Fraction unbound in human plasma; format: ADME, cell-free
[3] = Clearance in dog; format: ADME, organism-based, Canis lupus familiaris; conditions: in vivo
Rattus norvegicus [4] = test: Antiinflammatory activity in Sprague-Dawley rat assessed as inhibition of LPS-induced bronchoalveolar lavage neutrophils at 0.03 mg/ml, inhalation administered as nebulized suspension; format: functional, organism-based
Outline: (§3)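 Rats were given the compound as an aqueous nebulized aerosol by nose-only inhalation 30 min before LPS challenge. Dose is expressed as mg/mL nebulizer concentration. Lung neutrophilia was the readout, and terminal lung concentration (nM) was measured. Groups held 8−10 animals per treatment.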

[5] = biological target: Voltage-gated inwardly rectifying potassium channel KCNH2 (Homo sapiens, UniProt Q12809); test: Inhibition of human ERG
Chain of Voltage-gated inwardly rectifying potassium channel KCNH2 (Q12809 whole entry): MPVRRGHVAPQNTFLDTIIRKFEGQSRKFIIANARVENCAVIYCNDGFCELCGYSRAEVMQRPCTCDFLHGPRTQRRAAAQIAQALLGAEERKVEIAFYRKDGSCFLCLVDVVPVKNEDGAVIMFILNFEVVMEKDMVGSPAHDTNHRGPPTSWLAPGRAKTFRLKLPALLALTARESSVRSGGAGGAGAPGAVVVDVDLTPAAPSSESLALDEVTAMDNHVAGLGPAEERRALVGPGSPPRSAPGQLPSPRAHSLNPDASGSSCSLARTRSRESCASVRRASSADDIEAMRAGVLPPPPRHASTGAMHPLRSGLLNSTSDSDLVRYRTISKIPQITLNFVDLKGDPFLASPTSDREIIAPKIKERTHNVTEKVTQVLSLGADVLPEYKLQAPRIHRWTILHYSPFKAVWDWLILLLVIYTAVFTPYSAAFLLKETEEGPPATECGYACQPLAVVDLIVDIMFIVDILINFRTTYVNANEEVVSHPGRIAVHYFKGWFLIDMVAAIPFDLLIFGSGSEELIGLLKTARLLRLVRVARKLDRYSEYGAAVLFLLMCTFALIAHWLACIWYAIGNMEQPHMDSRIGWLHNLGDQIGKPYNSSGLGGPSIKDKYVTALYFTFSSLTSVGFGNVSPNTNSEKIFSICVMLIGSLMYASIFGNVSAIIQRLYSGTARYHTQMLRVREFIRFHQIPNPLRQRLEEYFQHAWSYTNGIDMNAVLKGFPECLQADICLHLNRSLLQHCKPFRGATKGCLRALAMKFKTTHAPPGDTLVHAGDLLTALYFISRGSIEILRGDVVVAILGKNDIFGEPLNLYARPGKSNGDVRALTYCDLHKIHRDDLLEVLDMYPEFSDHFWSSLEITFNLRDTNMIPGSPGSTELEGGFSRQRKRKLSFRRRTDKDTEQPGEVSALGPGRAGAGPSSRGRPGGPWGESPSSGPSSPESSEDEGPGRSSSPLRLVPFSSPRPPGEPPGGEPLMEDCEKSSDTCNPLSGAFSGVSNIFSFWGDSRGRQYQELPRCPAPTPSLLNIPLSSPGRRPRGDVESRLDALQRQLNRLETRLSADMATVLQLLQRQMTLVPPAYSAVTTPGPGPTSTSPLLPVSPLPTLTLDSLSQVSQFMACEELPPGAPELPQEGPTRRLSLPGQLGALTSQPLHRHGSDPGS

[6] = Aqueous solubility of the compound at pH 7.4; format: physicochemical; conditions: aqueous medium
Rattus norvegicus [7] = test: Antiinflammatory activity in Sprague-Dawley rat assessed as inhibition of LPS-induced bronchoalveolar lavage neutrophils measured as terminal lung concentration at 0.1 mg/ml, inhalation administered as […] treated 12 hrs before LPS; format: functional
Outline: (§4)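 Duration protocol: rats received a nose-only inhalation of nebulized aqueous compound solution 12 h before LPS challenge. Dose is expressed as mg/mL nebulizer concentration. Readout was LPS-induced pulmonary neutrophilia, with terminal lung concentration (nM) measured. Groups held 8−10 animals per treatment.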

Rattus norvegicus [8] = test: Antiinflammatory activity in nasally dosed Sprague-Dawley rat assessed as inhibition of LPS-induced bronchoalveolar lavage neutrophils measured as lung deposited dose administered as […]; format: functional
Outline: (§5)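 ED80 was derived from the nose-only nebulized-solution dose response in rats dosed 30 min before LPS challenge, with neutrophilia as the readout. ED80 is given as nebulizer concentration, as the matching terminal total lung concentration, and as lung deposited dose estimated from measured filter sample and terminal lung levels.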

Rattus norvegicus [9] = test: Antiinflammatory activity in Sprague-Dawley rat assessed as inhibition of LPS-induced bronchoalveolar lavage neutrophils measured as terminal lung concentration at 0.03 mg/ml, inhalation administered as […] treated 12 hrs before LPS; format: functional; outline: as §4
Rattus norvegicus [10] = test: Antiinflammatory activity in Sprague-Dawley rat assessed as inhibition of LPS-induced bronchoalveolar lavage neutrophils at 0.1 mg/ml, inhalation administered as nebulized suspension; format: functional, organism-based; outline: as §3
Rattus norvegicus [11] = test: Antiinflammatory activity in Sprague-Dawley rat assessed as inhibition of LPS-induced bronchoalveolar lavage neutrophils measured as terminal lung concentration at 0.03 mg/ml, inhalation administered as nebulized suspension; format: functional; outline: as §3
[12] = (§6) Volume of distribution at steady state in rat at 1 mg/kg, iv; format: ADME, organism-based; parameters: dose 1 mg/kg, route intravenous; conditions: in vivo, read-out: Vdss
Rattus norvegicus [13] = test: Antiinflammatory activity in Sprague-Dawley rat assessed as inhibition of LPS-induced bronchoalveolar lavage neutrophils measured as terminal lung concentration at 0.3 mg/ml, inhalation administered as nebulized suspension treated 12 hrs before LPS; format: functional; conditions: in the assay text read “nebulized solution” for “nebulized suspension”; outline: as §4
Rattus norvegicus [14] = test: Apparent volume of distribution in rat at 1 mg/kg, iv; format: ADME, organism-based; parameters: dose 1 mg/kg, route intravenous; conditions: in vivo; outline: as §2
Blood [15] = test: tissue or blood; conditions: Rattus norvegicus, 20 h, read-out: pIC50 (converted)
Rattus norvegicus [16] = test: Antiinflammatory activity in nasally dosed Sprague-Dawley rat assessed as inhibition of LPS-induced bronchoalveolar lavage neutrophils measured as nebulizer concentration administered as […]; format: functional; outline: as §5
[17] = Clearance in rat at 1 mg/kg, iv; format: ADME, organism-based; parameters: dose 1 mg/kg, route intravenous; conditions: in vivo; outline: as §2
Blood [18] = test: Antiinflammatory activity in human whole blood assessed as inhibition of LPS-induced TNFalpha production after 20 hrs by ELISA; format: functional, tissue-based
Rattus norvegicus [19] = test: Antiinflammatory activity in Sprague-Dawley rat assessed as inhibition of LPS-induced bronchoalveolar lavage neutrophils measured as terminal lung concentration at 0.1 mg/ml, inhalation administered as nebulized suspension; format: functional; outline: as §3
[20] = Half life in rat at 1 mg/kg, it; format: ADME, organism-based; parameters: dose 1 mg/kg, route endotracheal; conditions: in vivo, inhaled or intranasal; outline: as §2
Rattus norvegicus [21] = test: Antiinflammatory activity in Sprague-Dawley rat assessed as inhibition of LPS-induced bronchoalveolar lavage neutrophils measured as LPS duration at 0.1 mg/ml, inhalation administered as nebulized suspension; format: functional, organism-based; outline: as §4
[22] = Lipophilicity, log D of the compound; format: physicochemical; conditions: octanol/water
[23] = Volume of distribution at steady state in dog; format: ADME, organism-based, Canis lupus familiaris; conditions: in vivo, read-out: Vdss
[24] = Lipophilicity, log K of the compound; format: physicochemical; conditions: octanol/water
[25] = Fraction unbound in rat plasma; format: ADME, cell-free
[26] = Intrinsic clearance in rat hepatocytes measured per 10^6 cells; format: ADME, cell-based, Hepatocyte; conditions: read-out: CLH
[27] = Apparent volume of distribution in dog; format: ADME, organism-based, Canis lupus familiaris; conditions: in vivo, read-out: Vz/F
PBMC = test: Antiinflammatory activity in human PBMC assessed as inhibition of LPS-induced TNFalpha production after 20 hrs by fluorescence linked immunosorbant assay; format: functional, cell-based
Rattus norvegicus [28] = test: Antiinflammatory activity in Sprague-Dawley rat assessed as inhibition of LPS-induced bronchoalveolar lavage neutrophils measured as terminal lung concentration at 0.003 mg/ml, inhalation administered as nebulized suspension; format: functional; outline: as §3
[29] = Half life in dog; format: ADME, organism-based, Canis lupus familiaris; conditions: in vivo
[30] = biological target: T1, 3',5'-cyclic-AMP phosphodiesterase 4B (Rattus norvegicus, UniProt P14646)
T1 sequence (P14646 whole entry): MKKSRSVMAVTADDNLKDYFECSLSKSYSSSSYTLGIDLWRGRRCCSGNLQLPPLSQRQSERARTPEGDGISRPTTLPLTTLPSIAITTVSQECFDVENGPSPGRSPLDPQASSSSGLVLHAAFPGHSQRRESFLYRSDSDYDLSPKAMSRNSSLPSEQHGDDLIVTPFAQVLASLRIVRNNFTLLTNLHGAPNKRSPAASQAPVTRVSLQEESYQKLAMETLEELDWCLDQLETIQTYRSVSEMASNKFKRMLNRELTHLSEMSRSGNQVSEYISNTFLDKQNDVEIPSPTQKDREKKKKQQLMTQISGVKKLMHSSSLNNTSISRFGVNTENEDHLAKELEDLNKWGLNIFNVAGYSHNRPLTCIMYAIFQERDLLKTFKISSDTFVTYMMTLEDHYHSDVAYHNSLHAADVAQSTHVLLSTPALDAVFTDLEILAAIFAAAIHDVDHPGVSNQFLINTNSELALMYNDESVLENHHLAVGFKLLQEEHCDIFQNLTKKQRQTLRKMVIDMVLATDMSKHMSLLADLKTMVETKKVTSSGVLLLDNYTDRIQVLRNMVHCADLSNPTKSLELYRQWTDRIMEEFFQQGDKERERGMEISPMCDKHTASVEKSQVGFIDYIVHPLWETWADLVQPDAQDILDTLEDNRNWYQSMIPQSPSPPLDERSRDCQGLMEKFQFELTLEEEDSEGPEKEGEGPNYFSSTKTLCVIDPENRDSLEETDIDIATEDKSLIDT

[31] = Oral bioavailability in rat at 1 mg/kg; format: ADME, organism-based; conditions: in vivo
Rattus norvegicus [32] = test: Antiinflammatory activity in Sprague-Dawley rat assessed as inhibition of LPS-induced bronchoalveolar lavage neutrophils at 0.01 mg/ml, inhalation administered as nebulized suspension; format: functional; outline: as §3
Rattus norvegicus [33] = test: Antiinflammatory activity in Sprague-Dawley rat assessed as inhibition of LPS-induced bronchoalveolar lavage neutrophils measured as terminal lung concentration at 0.01 mg/ml, inhalation administered as nebulized suspension; format: functional; outline: as §3
[34] = Oral bioavailability in dog; format: ADME, organism-based, Canis lupus familiaris; conditions: in vivo
[35] = Intrinsic clearance in human liver microsomes; format: ADME; conditions: read-out: CLH
Rattus norvegicus [36] = test: Antiinflammatory activity in nasally dosed Sprague-Dawley rat assessed as inhibition of LPS-induced bronchoalveolar lavage neutrophils measured as lung concentration administered as […]; format: functional; outline: as §5
[37] = biological target: 3',5'-cyclic-AMP phosphodiesterase 4A (Homo sapiens, UniProt P27815); test: Inhibition of human PDE4A1A using [3H]cAMP by packard topcount scintillation counting analysis
Chain of 3',5'-cyclic-AMP phosphodiesterase 4A (P27815 whole entry): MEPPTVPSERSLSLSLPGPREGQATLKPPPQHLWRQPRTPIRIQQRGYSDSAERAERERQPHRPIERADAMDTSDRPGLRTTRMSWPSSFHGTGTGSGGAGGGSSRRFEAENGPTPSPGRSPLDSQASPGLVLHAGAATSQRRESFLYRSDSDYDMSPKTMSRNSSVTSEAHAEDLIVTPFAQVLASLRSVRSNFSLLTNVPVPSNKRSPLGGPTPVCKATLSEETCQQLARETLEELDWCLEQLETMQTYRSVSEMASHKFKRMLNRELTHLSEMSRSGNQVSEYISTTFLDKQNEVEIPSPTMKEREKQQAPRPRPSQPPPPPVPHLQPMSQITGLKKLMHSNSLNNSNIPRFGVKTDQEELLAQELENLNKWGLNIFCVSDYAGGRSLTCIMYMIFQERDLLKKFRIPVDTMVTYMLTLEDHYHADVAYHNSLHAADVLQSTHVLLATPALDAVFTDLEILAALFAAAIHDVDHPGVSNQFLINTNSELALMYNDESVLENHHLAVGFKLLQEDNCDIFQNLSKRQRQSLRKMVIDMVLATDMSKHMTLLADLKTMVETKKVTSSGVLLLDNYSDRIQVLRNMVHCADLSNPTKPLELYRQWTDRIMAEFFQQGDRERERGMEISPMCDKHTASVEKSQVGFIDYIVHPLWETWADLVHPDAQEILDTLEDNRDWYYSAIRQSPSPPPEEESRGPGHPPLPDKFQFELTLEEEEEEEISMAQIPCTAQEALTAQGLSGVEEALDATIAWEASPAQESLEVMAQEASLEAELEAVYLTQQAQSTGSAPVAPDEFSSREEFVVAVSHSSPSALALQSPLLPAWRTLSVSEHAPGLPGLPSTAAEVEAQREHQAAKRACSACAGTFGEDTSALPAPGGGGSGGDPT

Rattus norvegicus [38] = test: as §1; format: ADME, organism-based; parameters: dose 1 mg/kg, route intravenous; conditions: in vivo; outline: as §2
Rattus norvegicus [39] = test: Antiinflammatory activity in Sprague-Dawley rat assessed as inhibition of LPS-induced bronchoalveolar lavage neutrophils up to 350 nM, inhalation administered as nebulized […] treated 12 hr before LPS challenge; format: functional, organism-based; outline: as §4
Rattus norvegicus [40] = test: as §6; format: ADME, organism-based; parameters: dose 1 mg/kg, route intravenous; conditions: in vivo
[41] = biological target: 3',5'-cyclic-AMP phosphodiesterase 4B (Homo sapiens, UniProt Q07343); test: Inhibition of human recombinant PDE4B using [3H]cAMP by packard topcount scintillation counting analysis
Chain of 3',5'-cyclic-AMP phosphodiesterase 4B (Homo sapiens, UniProt Q07343) (Q07343 whole entry): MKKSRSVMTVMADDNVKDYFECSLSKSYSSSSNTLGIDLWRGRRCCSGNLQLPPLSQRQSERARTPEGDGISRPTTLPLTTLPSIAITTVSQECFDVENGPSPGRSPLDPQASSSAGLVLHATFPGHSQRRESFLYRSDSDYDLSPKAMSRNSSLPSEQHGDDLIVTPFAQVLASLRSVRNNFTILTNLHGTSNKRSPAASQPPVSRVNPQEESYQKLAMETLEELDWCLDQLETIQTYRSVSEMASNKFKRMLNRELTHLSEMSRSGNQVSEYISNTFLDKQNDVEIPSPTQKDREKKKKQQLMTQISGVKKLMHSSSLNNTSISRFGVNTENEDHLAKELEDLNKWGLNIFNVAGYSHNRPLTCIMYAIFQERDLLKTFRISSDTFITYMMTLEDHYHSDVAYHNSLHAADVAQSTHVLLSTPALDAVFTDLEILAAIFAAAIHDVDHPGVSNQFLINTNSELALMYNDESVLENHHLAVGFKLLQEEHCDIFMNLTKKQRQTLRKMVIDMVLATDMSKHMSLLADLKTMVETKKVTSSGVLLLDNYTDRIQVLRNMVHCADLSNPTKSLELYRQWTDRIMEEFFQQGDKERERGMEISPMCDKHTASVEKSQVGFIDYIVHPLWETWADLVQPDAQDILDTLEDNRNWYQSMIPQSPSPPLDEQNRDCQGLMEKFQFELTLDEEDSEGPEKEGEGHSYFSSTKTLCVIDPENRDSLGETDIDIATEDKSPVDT

Rattus norvegicus [42] = test: Antiinflammatory activity in Sprague-Dawley rat assessed as inhibition of LPS-induced bronchoalveolar lavage neutrophils measured as LPS duration at 0.03 to 3 mg/ml, inhalation administered as nebulized suspension; format: functional, organism-based; outline: as §4
Rattus norvegicus [43] = test: Antiinflammatory activity in Sprague-Dawley rat assessed as inhibition of LPS-induced bronchoalveolar lavage neutrophils at 0.01 to 0.1 mg/ml, inhalation administered as nebulized suspension; format: functional, organism-based; outline: as §3

half-life [1]: 7 h | fraction unbound [2]: 0.013 | clearance [3]: 19 mL/min/kg | solubility [6]: 213 µM (≈ 163 µg/mL) | Vd [12]: 16 L/kg | Vz/F (Rattus norvegicus [14]): 30 L/kg | IC50 (Blood [15]): 0.501 nM | clearance [17]: 50 mL/min/kg | IC50 (Blood [18]): 12.6 nM | half-life [20]: 9 h | logD [22]: 2.8 | Vd [23]: 13 L/kg | log K [24]: 1.88 | fraction unbound [25]: 0.083 | hepatocyte CLint [26]: 13 µL/min/1e6 cells | Vd/F [27]: 25 L/kg | half-life [29]: 15 h | IC50 [30]: 0.0251 nM | bioavailability [31]: < 16% | bioavailability [34]: 6% | microsomal CLint [35]: 78 µL/min/mg | IC50 [37]: < 10 nM
SMILES: Cc1ccc(O)c(C(=O)N[C@H]2CC[C@@H](NC(=O)c3cc(F)cnc3Oc3cccc(-c4ccc(CN5C[C@@H](C)N[C@@H](C)C5)cc4CN4CCOCC4)c3)CC2)c1
inhibition (Rattus norvegicus [4]): Active | IC50 [5]: 6310 nM | Activity (Rattus norvegicus [7]): 14 nM | ED80 (Rattus norvegicus [8]): 0.6 µg/kg | Activity (Rattus norvegicus [9]): 5 nM | inhibition (Rattus norvegicus [10]): Active | Activity (Rattus norvegicus [11]): 88 nM | Activity (Rattus norvegicus [13]): 33 nM | ED80 (Rattus norvegicus [16]): 60 µg/mL (≈ 78.4 µM) | Activity (Rattus norvegicus [19]): 123 nM | inhibition (Rattus norvegicus [21]): Active | IC50 (PBMC): 0.0398 nM | Activity (Rattus norvegicus [28]): 9 nM | inhibition (Rattus norvegicus [32]): Active | Activity (Rattus norvegicus [33]): 26 nM | ED80 (Rattus norvegicus [36]): 78 nM

t1/2 (Rattus norvegicus [38]): 14.9 h | fraction unbound [2]: 0.015 | solubility [6]: 1.2 µM (≈ 0.622 µg/mL) | Vdss (Rattus norvegicus [40]): 0.75 L/kg | IC50 (Blood [15]): 0.251 nM | IC50 (Blood [18]): 0.316 nM | half-life [20]: 8.1 h | IC50 [41]: < 0.01 nM | microsomal CLint [35]: > 150 µL/min/mg
SMILES: COc1cccc(Nc2c(C(N)=O)cnc3c(C)cc(S(=O)(=O)c4cccc(C(=O)N(C)C)c4)cc23)c1 [GSK-256066]
inhibition (Rattus norvegicus [4]): Active | inhibition (Rattus norvegicus [39]): inactive | IC50 (PBMC): 0.00316 nM | inhibition (Rattus norvegicus [42]): Active | inhibition (Rattus norvegicus [43]): inactive
